Legend:
Assay type in all cases: functional
[1] = system: Rattus norvegicus; experiment: Reversal of reserpine plus alpha-Methyl-p-tyrosine-induced hypoactivity in rats was recorded at 1 hr after subcutaneous administration; conditions: sc
Outline: (§1)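 Rats pretreated with reserpine (8.2 µmol/kg = 5 mg/kg sc) 16-20 h before, and α-methyl-p-tyrosine methyl ester (813 µmol/kg = 200 mg/kg ip) 2 h before, test drug or saline. Motility measured under artificial light for 1 h from injection. Counts scored 0 (0-49), 1 (50-149) or 2 (>150). ED50 by log-probit as dose giving half-maximal score.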

[2] = organism: Rattus norvegicus; experiment: Inhibition of spontaneous locomotor activity was performed in photocell cages. Motility was measured at 5 minutes
Outline: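 Rats in photocell cages. Motility counted 5 min after sc injection of test drug. Injection volume 5 mL/kg.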

[3] = system: Rattus norvegicus; experiment: Inhibition of spontaneous locomotor activity was performed in photocell cages. Motility was measured at […] after subcutaneous administration; conditions: sc
Outline: (§2)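 Rats in photocell cages. Motility counted 30-45 min after sc test drug or saline. Injection volume 5 mL/kg.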

[4] = system: Rattus norvegicus; experiment: Contralateral circling behavior in 6-OH-DA-lesioned rats was recorded after subcutaneous administration
[5] = system: Rattus norvegicus; experiment: Inhibition of spontaneous locomotor activity was performed in photocell cages at 30-45 minutes after subcutaneous administration; outline: as §2
[6] = system: Rattus norvegicus; experiment: Antagonism of apomorphine induced stereotype in rats was recorded at 30 minutes after subcutaneous administration of apomorphine; conditions: sc, 0.5 h
Outline: (§3)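 Rats housed in wire mesh cages from the day before. Test drug or saline given sc 30 min before apomorphine (8.2 µmol = 2.5 mg/kg, sc). Oral stereotypy (licking, biting) scored every 15 min for 90 min. ED50 taken from the 30-min post-apomorphine observation, when control activity peaked.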

[7] = system: Rattus norvegicus; experiment: Reversal of reserpine plus alpha-Methyl-p-tyrosine-induced hypoactivity in rats was recorded at 1 h after administration; outline: as §1
[8] = system: Rattus norvegicus; experiment: Ispilateral circling behavior in 6-OH-DA-lesioned rats was recorded after subcutaneous administration; conditions: sc
[9] = organism: Rattus norvegicus; experiment: Reversal of reserpine plus alpha-Methyl-p-tyrosine-induced hypoactivity in rats was recorded.; outline: as §1
[10] = system: Rattus norvegicus; experiment: Reversal of reserpine plus alpha-Methyl-p-tyrosine-induced hypoactivity in rats was recorded after subcutaneous administration; conditions: sc; outline: as §1
[11] = system: Rattus norvegicus; experiment: Antagonism of apomorphine induced stereotype in rats was recorded at 30 minutes after subcutaneous administration apomorphine; conditions: sc, 0.5 h; outline: as §3
[12] = system: Rattus norvegicus; experiment: Antagonism of apomorphine induced stereotype in rats was recorded after subcutaneous administration of apomorphine; conditions: sc; outline: as §3
[13] = system: Rattus norvegicus; experiment: Inhibition of spontaneous locomotor activity was performed in photocell cages. Motility was measured at […] after subcutaneous administration; value ranges from 4.2-11; conditions: sc; outline: as §2
[14] = system: Rattus norvegicus; experiment: Antagonism of apomorphine induced stereotype was recorded at 30 minutes after apomorphine subcutaneous administration; conditions: sc, 0.5 h; outline: as §3
[15] = Rattus norvegicus, sc, read-out: ED50

CN1CCc2cccc3c2[C@H]1Cc1ccc(O)c(O)c1-3 [APOMORPHINE]
ED50 [1]: 0.27 µmol/kg | ED50 [2]: 0.092 µmol/kg | ED50 [3]: 0.64 µmol/kg | ED50 [4, 15]: 0.058 µmol/kg

Oc1cccc(C2CCC3CCCN3C2)c1 (stereo not drawn)
ED50 [4, 15]: > 67 µmol/kg | ED50 [5, 15]: > 67 µmol/kg

CCCN1CCC[C@H](c2cccc(O)c2)C1
ED50 [6]: 63 µmol/kg | ED50 [4, 15]: 1.9 µmol/kg | ED50 [7]: 40 µmol/kg

Oc1cccc(C2CCC3CCCCN3C2)c1 (stereo not drawn) [listing 1 of 2 here]
ED50 [8]: 9.3 µmol/kg | ED50 [5, 15]: > 64 µmol/kg | ED50 [9]: > 62 µmol/kg

Oc1cccc(C2CCCN3CCCC23)c1 (single isomer, unassigned; (+))
ED50 [10]: 150 µmol/kg | ED50 [11]: > 157 µmol/kg | ED50 [4]: 7.1 µM/kg | ED50 [5]: 3.9 µM/kg

Oc1cccc(C2CCCN3CCCC23)c1 (stereo in doubt; 19a)
ED50 [4]: >67 µM/kg | ED50 [5]: >67 µM/kg

Oc1cccc(C2CCCN3CCCCC23)c1 (single isomer, unassigned; 20e)
ED50 [4, 15]: > 87 µmol/kg | ED50 [5, 15]: 63 µmol/kg

Oc1cccc(C2CCCN3CCCC23)c1 (stereo in doubt; 19e)
ED50 [12]: > 134 µmol/kg | ED50 [4]: 13 µM/kg | ED50 ([5]; sc): 7.5 µmol/kg

Oc1cccc(C2CCCN3CCCCC23)c1 (single isomer, unassigned; 20a)
ED50 [4]: >64 µM/kg | ED50 [5]: >64 µM/kg

CCCN1CCC[C@@H](c2cccc(O)c2)C1 [PRECLAMOL]
ED50 [11]: 33 µmol/kg | ED50 [2]: 1.9 µmol/kg | ED50 [13]: 11 µmol/kg | ED50 [4, 15]: 0.77 µmol/kg | ED50 [7]: > 67 µmol/kg

Oc1cccc(C2=CCCN3CCCCC23)c1 (stereo not drawn)
ED50 [1]: > 87 µmol/kg | ED50 [14]: 34 µmol/kg | ED50 [4, 15]: > 87 µmol/kg | ED50 [5, 15]: 8.5 µmol/kg

Oc1cccc(C2CCC3CCCN3C2)c1 (single isomer, unassigned)
ED50 ([5]; sc): > 67 µmol/kg

CCCN1CCCC(c2cccc(O)c2)C1 (stereo not drawn)
ED50 [6]: > 67 µmol/kg | ED50 [4, 15]: 1.7 µmol/kg | ED50 [5, 15]: 3.4 µmol/kg

Oc1cccc(C2CCC3CCCCN3C2)c1 (stereo not drawn) [listing 2 of 2 here]
ED50 [4, 15]: > 64 µmol/kg | ED50 ([5]; sc): > 62 µmol/kg

Oc1cccc(C2CCCN3CCCC23)c1 (single isomer, unassigned; (-))
ED50 [6]: 100 µmol/kg | ED50 [4]: >79 µM/kg | ED50 [5]: 40 µM/kg
